pIC50: −log10 of the molar value. Active and inactive are the calls of the source. The rule behind the calls is not given here.
How the values were obtained:
[1] = tested on: MGC-803; experiment: Anticancer activity against human MGC-803 cells assessed as inhibition of cell proliferation after 48 hrs by MTT assay; assay type: functional, cell-based
In short: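 MTT assay with 48 h compound exposure. MTT solution was then added and incubated 4 h at 37 °C, the supernatant discarded and formazan dissolved in DMSO, with absorbance read at 490 nm. IC50 values were calculated from three independent experiments, reported as mean SD.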

[2] = Selectivity index, ratio of IC50 for human GES1 cells to IC50 for human MGC-803 cells assessed as inhibition of cell proliferation after 48 hrs by MTT assay
In short: (§1)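 Fold selectivity is the IC50 in GES-1 normal gastric epithelial cells divided by the IC50 in the gastric cancer line (HGC-27, MGC-803 or SGC-7901). Both IC50s come from 48 h exposure, MTT (4 h, 37 °C), DMSO solubilisation and 490 nm absorbance, with three independent experiments.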

[3] = Selectivity index, ratio of IC50 for human GES1 cells to IC50 for human HGC-27 cells assessed as inhibition of cell proliferation after 48 hrs by MTT assay; in short: as §1
[4] = tested on: HGC-27; experiment: Cell cycle arrest in human HGC-27 cells assessed as accumulation at G2/M phase at 0.5 to 1.5 umol/L after 48 hrs by RNase/propidium iodide staining based flow cytometry; assay type: functional; details: dose micromol/L 0.5-1.5, time 48.0 hrs
In short: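 MGC-803, SGC-7901 and HGC-27 cells were seeded in 6-well plates and treated 48 h with compound or DMSO. Cells were then harvested and fixed in 70% cold ethanol at 4 °C for 8 h, and cell-cycle phase distribution was quantified by flow cytometry.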

[5] = tested on: HGC-27; experiment: Cell cycle arrest at G2 phase in human HGC-27 cells assessed as downregulation of Cyclin B level at 0.5 to 1.5 umol/L after 48 hrs by Western blot analysis; assay type: functional, cell-based; details: dose micromol/L 0.5-1.5, time 48.0 hrs
In short: (§2)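 Western blot. Cells were treated with compound concentrations or DMSO for 48 h, then lysed, and lysates were denatured, run on SDS-PAGE and transferred to nitrocellulose. After blocking in 5% skimmed milk, membranes were incubated with primary antibodies at 4 °C for 8 h, then secondary antibodies, with ECL detection.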

[6] = tested on: SGC-7901; experiment: Cell cycle arrest at G2 phase in human SGC-7901 cells assessed as downregulation of Cyclin B level at 0.5 to 1.5 umol/L after 48 hrs by Western blot analysis; assay type: functional, cell-based; details: dose micromol/L 0.5-1.5, time 48.0 hrs; in short: as §2
[7] = tested on: MGC-803; experiment: Cell cycle arrest at M phase in human MGC-803 cells assessed as upregulation of p-Histone-3 level at 0.5 to 1.5 umol/L after 48 hrs by Western blot analysis; assay type: functional, cell-based; details: dose micromol/L 0.5-1.5, time 48.0 hrs; in short: as §2
[8] = tested on: HGC-27; experiment: Cell cycle arrest at M phase in human HGC-27 cells assessed as upregulation of p-Histone-3 level at 0.5 to 1.5 umol/L after 48 hrs by Western blot analysis; assay type: functional, cell-based; details: dose micromol/L 0.5-1.5, time 48.0 hrs; in short: as §2
[9] = tested on: HGC-27; experiment: Inhibition of Ras/Raf/MEK/ERK signalling pathway in human HGC-27 cells assessed as decrease in c-Raf phosphorylation after 48 hrs by Western blot analysis; assay type: cell-based; details: dose micromol/L 0.5-1.5, time 48.0 hrs
In short: (§3)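 Cells treated with graded concentrations or DMSO for 48 h, then harvested and lysed. Lysates denatured, resolved by SDS-PAGE and transferred to nitrocellulose. Membranes blocked with 5% skimmed milk and probed with primary antibodies at 4 °C for 8 h, then with secondary antibodies. Bands detected by ECL.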

[10] = tested on: MGC-803; experiment: Inhibition of Ras/Raf/MEK/ERK signalling pathway in human MGC-803 cells assessed as decrease in MEK1 phosphorylation after 48 hrs by Western blot analysis; assay type: cell-based; details: dose micromol/L 0.5-1.5, time 48.0 hrs; in short: as §3
[11] = tested on: HGC-27; experiment: Inhibition of Ras/Raf/MEK/ERK signalling pathway in human HGC-27 cells assessed as decrease in MEK1 phosphorylation after 48 hrs by Western blot analysis; assay type: cell-based; details: dose micromol/L 0.5-1.5, time 48.0 hrs; in short: as §3
[12] = tested on: SGC-7901; experiment: Inhibition of Ras/Raf/MEK/ERK signalling pathway in human SGC-7901 cells assessed as downregulation of c-Myc expression at 0.5 to 1.5 umol/L after 48 hrs by Western blot analysis; assay type: cell-based; details: dose micromol/L 0.5-1.5, time 48.0 hrs; in short: as §3
[13] = tested on: MGC-803; experiment: Inhibition of Akt/mTOR signalling pathway in human MGC-803 cells assessed as decrease in AKT phosphorylation at Ser473 residue at 0.5 to 1.5 umol/L after 48 hrs by Western blot analysis; assay type: cell-based; details: dose micromol/L 0.5-1.5, time 48.0 hrs; in short: as §3
[14] = tested on: HGC-27; experiment: Inhibition of Akt/mTOR signalling pathway in human HGC-27 cells assessed as decrease in AKT phosphorylation at Ser473 residue at 0.5 to 1.5 umol/L after 48 hrs by Western blot analysis; assay type: cell-based; details: dose micromol/L 0.5-1.5, time 48.0 hrs; in short: as §3
[15] = tested on: MGC-803; experiment: Anticancer activity against human MGC-803 cells assessed as cell growth at 0.5 to 1.5 umol/L after 48 hrs by MTT assay relative to control; assay type: functional; details: dose micromol/L 0.5-1.5
[16] = tested on: HGC-27; experiment: Induction of apoptosis in human HGC-27 cells assessed as increase in nucleus concentration at 0.5 to 1.5 umol/L after 48 hrs by imaging analysis; assay type: functional, cell-based; details: dose micromol/L 0.5-1.5, time 48.0 hrs
[17] = tested on: HGC-27; experiment: Induction of apoptosis in human HGC-27 cells induction of DNA fragmentation at 0.5 to 1.5 umol/L after 48 hrs by imaging analysis; assay type: functional, cell-based; details: dose micromol/L 0.5-1.5, time 48.0 hrs
[18] = tested on: MGC-803; experiment: Induction of apoptosis in human MGC-803 cells assessed as upregulation of NOXA level at 0.5 to 1.5 umol/L after 48 hrs Western blot analysis; assay type: functional, cell-based; details: dose micromol/L 0.5-1.5, time 48.0 hrs; in short: as §2
[19] = tested on: MGC-803; experiment: Induction of apoptosis in human MGC-803 cells assessed as downregulation of Mcl-1 level at 0.5 to 1.5 umol/L after 48 hrs Western blot analysis; assay type: functional, cell-based; details: dose micromol/L 0.5-1.5, time 48.0 hrs; in short: as §2
[20] = tested on: MGC-803; experiment: Induction of apoptosis in human MGC-803 cells assessed as downregulation of Bcl-2 level at 0.5 to 1.5 umol/L after 48 hrs Western blot analysis; assay type: functional, cell-based; details: dose micromol/L 0.5-1.5, time 48.0 hrs; in short: as §2
[21] = tested on: MGC-803; experiment: Induction of apoptosis in human MGC-803 cells assessed as downregulation of c-IAP1 level at 0.5 to 1.5 umol/L after 48 hrs Western blot analysis; assay type: functional, cell-based; details: dose micromol/L 0.5-1.5, time 48.0 hrs; in short: as §2
[22] = tested on: MGC-803; experiment: Induction of apoptosis in human MGC-803 cells assessed as downregulation of XIAP level at 0.5 to 1.5 umol/L after 48 hrs Western blot analysis; assay type: functional, cell-based; details: dose micromol/L 0.5-1.5, time 48.0 hrs; in short: as §2
[23] = tested on: HGC-27; experiment: Induction of apoptosis in human HGC-27 cells assessed as downregulation of Mcl-1 level at 0.5 to 1.5 umol/L after 48 hrs Western blot analysis; assay type: functional, cell-based; details: dose micromol/L 0.5-1.5, time 48.0 hrs; in short: as §2
[24] = tested on: HGC-27; experiment: Induction of apoptosis in human HGC-27 cells assessed as downregulation of XIAP level at 0.5 to 1.5 umol/L after 48 hrs Western blot analysis; assay type: functional, cell-based; details: dose micromol/L 0.5-1.5, time 48.0 hrs; in short: as §2
[25] = tested on: SGC-7901; experiment: Induction of apoptosis in human SGC-7901 cells assessed as cleavage of caspase-7 at 0.5 to 1.5 umol/L after 48 hrs Western blot analysis; assay type: functional, cell-based; details: dose micromol/L 0.5-1.5, time 48.0 hrs; in short: as §2
[26] = tested on: MGC-803; experiment: Inhibition of colony formation in human MGC-803 cells at 0.5 to 1.5 umol/L after 7 days by crystal violet staining based assay; assay type: functional, cell-based; details: dose micromol/L 0.5-1.5, time 7.0 day
In short: (§4)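 5000 cells per well seeded and held 24 h at 37 °C, 5% CO2, then exposed to graded concentrations (0.5, 1, 1.5 µmol/L). After 7 days the medium was removed and wells were washed twice with PBS. Colonies fixed in 4% paraformaldehyde and stained with 0.1% crystal violet.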

[27] = tested on: SGC-7901; experiment: Inhibition of colony formation in human SGC-7901 cells at 0.5 to 1.5 umol/L after 7 days by crystal violet staining based assay; assay type: functional, cell-based; details: dose micromol/L 0.5-1.5, time 7.0 day; in short: as §4
[28] = tested on: HGC-27; experiment: Anticancer activity against human HGC-27 cells assessed as cell growth at 0.5 to 1.5 umol/L after 48 hrs by MTT assay relative to control; assay type: functional; details: dose micromol/L 0.5-1.5

Question: With `COc1cc(N(Cc2nc3ccccc3[nH]2)S(=O)(=O)c2ccc(C)cc2)cc(OC)c1OC` as the compound, how does the Activity [1] read?
Answer: The Activity was “Dose-dependent effect”.

Question: And the pIC50 ([1]; MGC-803, 48 h)?
Answer: Its pIC50 is 5.99.

Question: What about the “Ratio IC50” value [2] of the same compound?
Answer: The value was 14.9.

Question: What about the “Ratio IC50” value [3] of the same compound?
Answer: Its value is 9.4.

Question: What about the Activity [4] of the same compound?
Answer: The Activity was “Active”.

Question: And the Activity [5]?
Answer: Its Activity is “Active”.

Question: What about the Activity [6] of the same compound?
Answer: The Activity was “Active”.

Question: And the Activity [7]?
Answer: Its Activity is “Active”.

Question: What about the Activity [8] of the same compound?
Answer: The Activity was “Active”.

Question: What about the inhibition [9] of the same compound?
Answer: The inhibition was “Dose-dependent effect”.

Question: And the inhibition [10]?
Answer: The inhibition was “Dose-dependent effect”.

Question: And the inhibition [11]?
Answer: The inhibition was “Dose-dependent effect”.

Question: What about the inhibition [12] of the same compound?
Answer: Its inhibition is “Active”.

Question: What about the inhibition [13] of the same compound?
Answer: The inhibition was “Active”.

Question: What about the inhibition [14] of the same compound?
Answer: The inhibition was “Active”.

Question: And the “fold change (FC)” value [15]?
Answer: The value was under 2.

Question: What about the Activity [16] of the same compound?
Answer: Its Activity is “Active”.

Question: And the Activity [17]?
Answer: Its Activity is “Active”.

Question: What about the Activity [18] of the same compound?
Answer: The Activity was “Active”.

Question: And the Activity [19]?
Answer: Its Activity is “Active”.

Question: What about the Activity [20] of the same compound?
Answer: The Activity was “Active”.

Question: What about the Activity [21] of the same compound?
Answer: Its Activity is “Active”.

Question: And the Activity [22]?
Answer: Its Activity is “Active”.

Question: What about the Activity [23] of the same compound?
Answer: Its Activity is “Active”.

Question: What about the Activity [24] of the same compound?
Answer: Its Activity is “Active”.

Question: And the Activity [25]?
Answer: The Activity was “Active”.

Question: And the inhibition [26]?
Answer: The inhibition was “Active”.

Question: What about the inhibition [27] of the same compound?
Answer: Its inhibition is “Active”.

Question: And the “fold change (FC)” value [28]?
Answer: Its value is under 2.

Source: ChEMBL document CHEMBL4665669, “Novel tertiary sulfonamide derivatives containing benzimidazole moiety as potent anti-gastric cancer agents: Design, synthesis and SAR studies” (Eur J Med Chem, 2019)
